In brackets after ≈: the same amount, converted by molar mass. Activity calls are given as the source filed them. The rule behind the calls is not given here.
Tests used:
Microsporum canis [1] = experiment: Antifungal activity against Microsporum canis C 112 by agar dilution method; assay type: functional
Summary of the method: (§1)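 Dermatophytes were tested by agar dilution on Sabouraud chloramphenicol agar in 96-well plates. DMSO stock solutions were serially two-fold diluted into the medium to give final concentrations of 0.10–50 µg/mL, with DMSO not exceeding 2%. Each well received 5 µL of spore suspension.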

Aspergillus niger = experiment: Antifungal activity against Aspergillus niger ATCC 9029 by agar dilution method; assay type: functional, organism-based
Summary of the method: (§2)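 Sabouraud chloramphenicol agar dilution in 96-well plates. Strains were grown on Sabouraud chloramphenicol agar slants for 48 h at 30 °C and suspended in sterile distilled water, adjusted to 10^6 viable cells/mL. DMSO stocks were serially two-fold diluted into the agar to give 0.10–50 µg/mL, with DMSO ≤2% final. 5 µL inoculum per well; incubated 24, 48 or 72 h at 30 °C per control growth; MIC recorded.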

[2] = tested on: Trichophyton mentagrophytes; experiment: Antifungal activity against Trichophyton mentagrophytes ATCC 9972 up to 50 ug/mL by agar dilution method; assay type: functional, organism-based; summary of the method: as §1
Saccharomyces cerevisiae = experiment: Antifungal activity against Saccharomyces cerevisiae ATCC 9763 by agar dilution method; assay type: functional, organism-based; summary of the method: as §2
Epidermophyton floccosum [3] = experiment: Antifungal activity against Epidermophyton floccosum C 114 up to 50 ug/mL by agar dilution method; assay type: functional, organism-based; summary of the method: as §1
Epidermophyton floccosum [4] = experiment: Antifungal activity against Epidermophyton floccosum C 114 by agar dilution method; assay type: functional; summary of the method: as §1
Trichophyton rubrum [5] = experiment: Antifungal activity against Trichophyton rubrum C 113 up to 50 ug/mL by agar dilution method; assay type: functional, organism-based; summary of the method: as §1
Candida albicans = experiment: Antifungal activity against Candida albicans ATCC 10231 by agar dilution method; assay type: functional, organism-based; summary of the method: as §2
Nannizzia gypsea [6] = experiment: Antifungal activity against Microsporum gypseum C 115 up to 50 ug/mL by agar dilution method; assay type: functional, organism-based; summary of the method: as §1
Aspergillus fumigatus = experiment: Antifungal activity against Aspergillus fumigatus ATCC 26934 by agar dilution method; assay type: functional, organism-based; summary of the method: as §2
Aspergillus flavus = experiment: Antifungal activity against Aspergillus flavus ATCC 9170 by agar dilution method; assay type: functional, organism-based; summary of the method: as §2
Trichophyton rubrum [7] = experiment: Antifungal activity against Trichophyton rubrum C 113 by agar dilution method; assay type: functional; summary of the method: as §1
Cryptococcus neoformans = experiment: Antifungal activity against Cryptococcus neoformans ATCC 32264 by agar dilution method; assay type: functional, organism-based; summary of the method: as §2
Nannizzia gypsea [8] = experiment: Antifungal activity against Microsporum gypseum C 115 by agar dilution method; assay type: functional; summary of the method: as §1
Microsporum canis [9] = experiment: Antifungal activity against Microsporum canis C 112 up to 50 ug/mL by agar dilution method; assay type: functional, organism-based; summary of the method: as §1
[10] = tested on: Trichophyton mentagrophytes; experiment: Antifungal activity against Trichophyton mentagrophytes ATCC by agar dilution method; assay type: functional; summary of the method: as §1

Compound	MIC (Microsporum canis [1]) [µg/mL]	Activity (Aspergillus niger)	Activity [2]	Activity (Saccharomyces cerevisiae)	Activity (Epidermophyton floccosum [3])	MIC (Epidermophyton floccosum [4]) [µg/mL]	Activity (Trichophyton rubrum [5])	Activity (Candida albicans)	Activity (Nannizzia gypsea [6])	Activity (Aspergillus fumigatus)	Activity (Aspergillus flavus)	MIC (Trichophyton rubrum [7]) [µg/mL]	Activity (Cryptococcus neoformans)	MIC (Nannizzia gypsea [8]) [µg/mL]	Activity (Microsporum canis [9])	MIC [10] [µg/mL]
CCC(=O)c1ccc(OC)c(OC)c1	> 50	inactive	inactive	inactive	inactive	50 (≈ 257 µM)	inactive	inactive	inactive	inactive	inactive	> 50	inactive	> 50	inactive	> 50
C/C=C\c1ccc(O)c(OC)c1 [ISOEUGENOL]	> 50	inactive	inactive	inactive	inactive	> 50	inactive	inactive	inactive	inactive	inactive	> 50	inactive	> 50	inactive	> 50
CCC(=O)c1ccc2c(c1)OCO2	> 50	inactive	inactive	inactive	inactive	40 (≈ 224 µM)	inactive	inactive	inactive	inactive	inactive	> 50	inactive	> 50	inactive	> 50
COc1cc(C(=O)C(C)Cl)cc(OC)c1OC (stereo not given)	6.25 (≈ 24.2 µM)	inactive	inactive	inactive	inactive	0.5 (≈ 1.93 µM)	inactive	inactive	inactive	inactive	inactive	10 (≈ 38.7 µM)	inactive	12.5 (≈ 48.3 µM)	inactive	15 (≈ 58 µM)
CCC(O)c1ccc2c(c1)OCO2 (stereo not given)	> 50	inactive	inactive	inactive	inactive	> 50	inactive	inactive	inactive	inactive	inactive	> 50	inactive	> 50	inactive	> 50
CCC(=O)c1ccc2ccccc2c1	50 (≈ 271 µM)	inactive	inactive	inactive	inactive	40 (≈ 217 µM)	inactive	inactive	inactive	inactive	inactive	40 (≈ 217 µM)	inactive	40 (≈ 217 µM)	inactive	25 (≈ 136 µM)
CC(C)C(=O)c1ccc2ccccc2c1	40 (≈ 202 µM)	inactive	inactive	inactive	inactive	40 (≈ 202 µM)	inactive	inactive	inactive	inactive	inactive	> 50	inactive	25 (≈ 126 µM)	inactive	25 (≈ 126 µM)
C=CCc1ccc(OC)c(OC)c1 [METHYLEUGENOL]	> 50	inactive	inactive	inactive	inactive	> 50	inactive	inactive	inactive	inactive	inactive	> 50	inactive	> 50	inactive	> 50
C=CCc1ccc(O)c(OC)c1 [EUGENOL]	> 50	inactive	inactive	inactive	inactive	> 50	inactive	inactive	inactive	inactive	inactive	> 50	inactive	> 50	inactive	> 50
COc1ccc(C(O)C(C)C)cc1OC (stereo not given)	> 50	inactive	inactive	inactive	inactive	> 50	inactive	inactive	inactive	inactive	inactive	> 50	inactive	> 50	inactive	> 50
C=CCc1cc(OC)c(OC)c(OC)c1	> 50	inactive	inactive	inactive	inactive	> 50	inactive	inactive	inactive	inactive	inactive	> 50	inactive	> 50	inactive	> 50
CCC(=O)c1ccc(OC)cc1	> 50	inactive	inactive	inactive	inactive	> 50	inactive	inactive	inactive	inactive	inactive	> 50	inactive	> 50	inactive	> 50
CCC(O)c1ccc(OC)c(OC)c1 (stereo not given)	> 50	inactive	inactive	inactive	inactive	50 (≈ 255 µM)	inactive	inactive	inactive	inactive	inactive	> 50	inactive	> 50	inactive	> 50
CC(C)(C)C(=O)c1ccccc1	> 50	inactive	inactive	inactive	inactive	50 (≈ 308 µM)	inactive	inactive	inactive	inactive	inactive	> 50	inactive	> 50	inactive	> 50
CC(Cl)C(=O)c1ccc2c(c1)OCO2 (stereo not given)	12.5 (≈ 58.8 µM)	inactive	inactive	inactive	inactive	6.25 (≈ 29.4 µM)	inactive	inactive	inactive	inactive	inactive	10 (≈ 47 µM)	inactive	12.5 (≈ 58.8 µM)	inactive	25 (≈ 118 µM)

Source: ChEMBL document CHEMBL1144120, “In vitro evaluation of antifungal properties of phenylpropanoids and related compounds acting against dermatophytes” (1999)
